Data on 10 compounds can be found in ChEMBL document CHEMBL1138913, “Synthesis, structure analysis, and antitumor activity of 3,6-disubstituted-1,4-dihydro-1,2,4,5-tetrazine derivatives” (2006).

Holding throughout (format): functional
Assay [1] deals with P388. The experiment in a line: Antiproliferative activity against mouse P388 cell line at 100 umol/L by MTT method. The method in brief: (§1)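 P-388 and HL-60 cells were tested in vitro by MTT assay over five tenfold concentrations from 10^-4 to 10^-8 mol/L. Each value is the percent inhibition ratio of cancer cell growth at that concentration.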
A general note: Tetrazolium assays rely on reduction of a dye to a coloured formazan, in cell work by metabolically active cells.

Assay [2] deals with HL-60. Put plainly: Antiproliferative activity against human HL60 cell line at 0.01 umol/L by MTT method. The method in brief: as §1
The subject of assay [3] is A549. Put plainly: Antiproliferative activity against human A549 cell line at 1 umol/L by SRB method. The method in brief: (§2)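 Growth inhibition of A-549 and BEL-7402 cells was measured in vitro by sulforhodamine B (SRB) staining. Compounds were tested across five tenfold concentrations from 10^-4 to 10^-8 mol/L, and each value is reported as the percent inhibition ratio of cell growth at that concentration.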
(In general: The SRB assay estimates cell density from bound dye.)

The test system of assay [4] is A549. The experiment in a line: Antiproliferative activity against human A549 cell line at 100 umol/L by SRB method. In a few lines:
as §2

The subject of assay [5] is P388. The experiment in a line: Antiproliferative activity against mouse P388 cell line at 10 umol/L by MTT method. In a few lines: as §1
Assay [6] deals with HL-60. Put plainly: Antiproliferative activity against human HL60 cell line at 10 umol/L by MTT method. In a few lines:
as §1

Assay [7] has as its system Bel-7402. Put plainly: Antiproliferative activity against human BEL-7402 cell line at 1 umol/L by SRB method. The method in brief:
as §2

Assay [8] relates to Bel-7402. Put plainly: Antiproliferative activity against human BEL-7402 cell line at 0.1 umol/L by SRB method. In a few lines: as §2
Assay [9] has as its system P388. The experiment in a line: Antiproliferative activity against mouse P388 cell line at 0.1 umol/L by MTT method. The method in brief: as §1
Assay [10] deals with P388. Put plainly: Antiproliferative activity against mouse P388 cell line at 0.01 umol/L by MTT method. The method in brief:
as §1

Assay [11] has as its system HL-60. The experiment in a line: Antiproliferative activity against human HL60 cell line at 100 umol/L by MTT method. In a few lines: as §1
The subject of assay [12] is A549. The experiment in a line: Antiproliferative activity against human A549 cell line at 0.01 umol/L by SRB method. The method in brief: as §2
For assay [13], the system named is A549. Put plainly: Antiproliferative activity against human A549 cell line at 10 umol/L by SRB method. In a few lines: as §2
Assay [14] relates to Bel-7402. The experiment in a line: Antiproliferative activity against human BEL-7402 cell line at 100 umol/L by SRB method. In a few lines:
as §2

For assay [15], the system named is Bel-7402. Put plainly: Antiproliferative activity against human BEL-7402 cell line at 0.01 umol/L by SRB method. In a few lines:
as §2

Assay [16] concerns HL-60. The experiment in a line: Antiproliferative activity against human HL60 cell line at 0.1 umol/L by MTT method. In a few lines:
as §1

Assay [17] relates to HL-60. The experiment in a line: Antiproliferative activity against human HL60 cell line at 1 umol/L by MTT method. The method in brief:
as §1

Assay [18] has as its system A549. The experiment in a line: Antiproliferative activity against human A549 cell line at 0.1 umol/L by SRB method. In a few lines:
as §2

The subject of assay [19] is P388. Put plainly: Antiproliferative activity against mouse P388 cell line at 1 umol/L by MTT method. In a few lines: as §1
Assay [20] deals with Bel-7402. Put plainly: Antiproliferative activity against human BEL-7402 cell line at 10 umol/L by SRB method. In a few lines:
as §2

Structures are written as SMILES.

For the compound `Clc1ccc(Cc2nnc(Cc3ccc(Cl)cc3)nn2)cc1`, the Activity in the assay with P388 [1] stood at 65.8%; with HL-60 [2] it was 7.6%; with A549 [3] it was 9.3%; with A549 [4], 58.4%; in the assay on P388 [5], 57.1%; in the assay on HL-60 [6], 22.3%. In addition, the Activity in the assay with Bel-7402 [7] is 0%; in the assay on Bel-7402 [8] it was 0%; in the assay on P388 [9] it was 1.1%; in the assay with P388 [10], 8.7%; with HL-60 [11], 85.4%; in the assay with A549 [12] it was 0%. In addition, the Activity in the assay with A549 [13] came out at 29.1%; in the assay with Bel-7402 [14], 61.2%; in the assay on Bel-7402 [15], 6%; in the assay on HL-60 [16] it was 21.1%; in the assay with HL-60 [17] it was 13.5%; in the assay on A549 [18], 8.9%. Besides, the Activity in the assay with P388 [19] is listed as 13.1%; with Bel-7402 [20] it was 0%.

With `Cc1cccnc1-c1nnc(-c2ncccc2C)nn1`, the Activity came out at 34.9% in the assay with P388 [1]; 4.2% with HL-60 [2]; 0% in the assay on A549 [3]; 93.5% in the assay on A549 [4]; 0% in the assay with P388 [5]; 96.6% in the assay on HL-60 [6]. The Activity in the assay with Bel-7402 [7] is 0%; with Bel-7402 [8] it was 0%; in the assay on P388 [9] it was 0%; in the assay on P388 [10] it was 0%; in the assay with HL-60 [11], 94.3%; in the assay with A549 [12], 0%. Besides, the Activity was 9.8% in the assay with A549 [13]; 93% in the assay with Bel-7402 [14]; 2.8% in the assay with Bel-7402 [15]; 9.1% with HL-60 [16]; 7% with HL-60 [17]; 0% in the assay on A549 [18]. The Activity in the assay with P388 [19] came out at 0%; with Bel-7402 [20] it was 23.8%.

As for `FC(F)(F)c1ccc(-c2nnc(-c3ccc(C(F)(F)F)cc3)nn2)cc1`, the Activity in the assay with P388 [1] was 40.2%; in the assay on HL-60 [2], 0%; in the assay on A549 [3], 33%; with A549 [4] it was 51.5%; with P388 [5], 2.5%; in the assay with HL-60 [6] it was 7%. The Activity with Bel-7402 [7] worked out at 0%; in the assay with Bel-7402 [8], 0%; with P388 [9], 0%; in the assay with P388 [10] it was 0%; in the assay with HL-60 [11], 43.7%; in the assay on A549 [12], 9.7%. Besides, the Activity in the assay on A549 [13] amounted to 44.4%; with Bel-7402 [14], 21.3%; with Bel-7402 [15], 0%; in the assay on HL-60 [16], 1.4%; in the assay on HL-60 [17] it was 5.8%; with A549 [18], 19.5%. Further, the Activity in the assay with P388 [19] turned out to be 0%; in the assay on Bel-7402 [20], 12.6%.

As to `Oc1ccc(Cl)cc1C1=NN=C(c2cc(Cl)ccc2O)NN1`, the Activity was 89% in the assay on P388 [1]; 0% with A549 [3]; 65.3% with A549 [4]; 0% in the assay on P388 [5]; 0% in the assay on P388 [9]; 0% with P388 [10]. Also, the Activity with A549 [12] is 0%; in the assay on A549 [13], 80.3%; in the assay with A549 [18], 0%; in the assay with P388 [19], 0%.

With `Clc1ccc(C2=NN=C(c3ccc(Cl)cc3)NN2)cc1`, the Activity in the assay on P388 [1] is 65.9%; with A549 [3], 4.7%; in the assay with A549 [4], 73.4%; in the assay with P388 [5], 51%; with P388 [9], 19.4%; in the assay on P388 [10] it was 4.9%. Moreover, the Activity stood at 7.1% in the assay on A549 [12], 2% in the assay on A549 [13], 0% with A549 [18] and 36% in the assay on P388 [19].

On to `Clc1ccc(-c2nnc(-c3ccc(Cl)cc3)nn2)cc1`, for which the Activity in the assay with P388 [1] was 0%; in the assay on HL-60 [2], 0%; with A549 [3], 29%; in the assay with A549 [4], 52.3%; in the assay with P388 [5] it was 0%; with HL-60 [6] it was 12.2%. The Activity with Bel-7402 [7] is on record as 0%; in the assay on Bel-7402 [8] it was 0%; in the assay with P388 [9], 0%; in the assay on P388 [10], 0%; in the assay on HL-60 [11], 66.7%; in the assay on A549 [12], 16.1%. Also, the Activity in the assay with A549 [13] is 35.1%; with Bel-7402 [14], 27.4%; with Bel-7402 [15], 3.4%; in the assay with HL-60 [16], 4%; with HL-60 [17] it was 0%; in the assay on A549 [18], 19.4%. Also, the Activity is given as 0% in the assay with P388 [19] and 0.1% in the assay on Bel-7402 [20].

`Clc1ccc(CC2=NNC(Cc3ccc(Cl)cc3)=NN2)cc1`: the Activity in the assay with P388 [1] came to 48.8%; in the assay with A549 [3] it was 3%; with A549 [4], 64.5%; in the assay with P388 [5], 15.5%; in the assay with P388 [9] it was 2.9%; in the assay with P388 [10] it was 0%. For the same compound, the Activity with A549 [12] turned out to be 7.8%; with A549 [13], 17.8%; in the assay with A549 [18], 10.1%; with P388 [19] it was 4.4%.

For `FC(F)(F)c1ccc(C2=NN=C(c3ccc(C(F)(F)F)cc3)NN2)cc1`, the Activity is listed as 47.7% with P388 [1]; 0% with A549 [3]; 70.3% with A549 [4]; 36.9% in the assay on P388 [5]; 13.8% with P388 [9]; 9.1% in the assay on P388 [10]. The Activity is on record as 0% in the assay with A549 [12], 22% in the assay on A549 [13], 0% with A549 [18] and 15.2% in the assay with P388 [19].

`Oc1ccc(Cl)cc1-c1nnc(-c2cc(Cl)ccc2O)nn1`: the Activity in the assay on P388 [1] stood at 92.5%; in the assay with A549 [3], 16.4%; with A549 [4], 7.6%; with P388 [5], 90.7%; in the assay with P388 [9], 88%; in the assay with P388 [10] it was 82.8%. The Activity with A549 [12] is on record as 0%; in the assay on A549 [13] it was 62.3%; in the assay with A549 [18], 0%; with P388 [19] it was 91.2%.

For the compound `Clc1ccccc1-c1nnc(-c2ccccc2Cl)nn1` [CLOFENTEZINE], the Activity in the assay on P388 [1] came out at 0%; in the assay with A549 [3], 5.6%; with A549 [4], 8.2%; in the assay on P388 [5], 0%; with P388 [9] it was 0%; with P388 [10] it was 0%. The Activity with A549 [12] worked out at 12.6%; with A549 [13], 2.8%; with A549 [18] it was 14.6%; in the assay with P388 [19], 0%.
